ChEMBL document CHEMBL1157767, “Phenylcinnamides as novel antimitotic agents” (J Med Chem, 2010)
pIC50: −log10 of the molar value. Calls of active or inactive are those of the source. The calls are words filed in the database; no cut-off is given here.

Assays:
[1] = test system: HeLa; experiment: Cytotoxicity against human HeLa cells after 72 hrs SRB assay; format: functional, cell-based
How it was run: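 HeLa cells (5 × 10⁴ cells/mL suspension) seeded with compound from DMSO dilution series, 10 concentrations 100 μM to 5 nM, five replicates each; 72 h at 37 °C, 5% CO₂. TCA fixation, sulforhodamine B staining, bound dye released in 10 mM Tris pH 10.5, A510. Plate positive and DMSO controls calibrate % death; IC50 from four-parameter logistic fit; SD from ≥3 experiments, or mean of two.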

[2] = test system: U-937; experiment: Cytotoxicity against human U937 cells after 72 hrs MTS assay; format: functional, cell-based; conditions: U-937, 72 h
How it was run: (§1)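 Cells in RPMI-1640/10% FBS seeded at 1 × 10⁵ (U-937, HL-60) or 1.5 × 10⁵ (HL-60/VCR) cells/mL with compound from DMSO series, 10 concentrations 100 μM to 5 nM, five replicates; 72 h at 37 °C. MTS/PMS added until vehicle OD ≈1.5, A490. Internal positive and DMSO controls; IC50 by four-parameter logistic fit; SD from ≥3 experiments, or mean of two.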

[3] = test system: HeLa; experiment: Induction of mitotic arrest in human HeLa cells assessed as increase in number of cells with mitotic DNA by indirect immunofluorescence staining; format: functional, cell-based
[4] = test system: HL-60; experiment: Selectivity ratio of IC50 for vincristine-resistant human HL60 cells to IC50 for human HL60 cells; format: functional
How it was run: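 Ratio of MTS-assay IC50 (72 h) in P-gp-overexpressing, vincristine/colchicine-resistant HL-60/VCR over IC50 in parental HL-60.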

[5] = test system: U-937; experiment: Cell cycle arrest in human U937 cells by accumulation of cells at G2/M phase at 25 uM after 9 hrs by propidium iodide staining based flow cytometry; format: functional
[6] = test system: HL-60; experiment: Cytotoxicity against vincristine-resistant human HL60 cells after 72 hrs MTS assay; format: functional, cell-based; conditions: HL-60, 72 h; how it was run: as §1
[7] = Inhibition of tubulin polymerization at 100 uM by turbidimetry
[8] = test system: HeLa; experiment: Cell cycle arrest in human HeLa cells by accumulation of cells at G2/M phase at 25 uM after 9 hrs by propidium iodide staining based flow cytometry; format: functional; conditions: in the assay text read “M phase” for “G2/M phase”
How it was run: (§2)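 HeLa synchronized in G1/S by double thymidine block, released by washing and plated in fresh medium with test agent (25 μM or 100 nM) or DMSO vehicle for 9 h at 37 °C. Cells fixed in 3% formaldehyde-PBS, permeabilized in cold MeOH, stained with mouse anti-phospho(Ser10) histone H3 then Alexa-Fluor 488 secondary, RNase A-treated, propidium iodide DNA stain. Dual-laser flow cytometry; PI marks G2/M, phospho-H3 marks M-phase.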

[9] = test system: HeLa; experiment: Induction of mitotic arrest in human HeLa cells assessed as mitotic index by indirect immunofluorescence staining (Rvb=2.2%); format: functional
[10] = test system: HeLa; experiment: Induction of mitotic arrest in human HeLa cells assessed as chromosomal condensation at 25 uM after 6 hrs fluorescence confocal microscopy; format: functional, cell-based
How it was run: (§3)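 HeLa on nitric acid-washed coverslips, treated at 70% confluency for 6 h with compound (25 μM) or DMSO (0.2% final). Glutaraldehyde fixation in BRB-80, Triton X-100 permeabilization, NaBH₄ reduction, goat-serum block, FITC anti-α-tubulin plus Alexa-Fluor 488 secondary, propidium iodide with RNase A; laser scanning confocal imaging, 63× oil objective.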

[11] = test system: HeLa; experiment: Cell cycle arrest in human HeLa cells by accumulation of cells at G2/M phase at 25 uM after 9 hrs by M-phase fluorescence staining based flow cytometry; format: functional; how it was run: as §2
[12] = test system: HeLa; experiment: Induction of mitotic arrest in human HeLa cells assessed as disruption of microtubule assembly at 25 uM after 6 hrs fluorescence confocal microscopy; format: functional, cell-based; how it was run: as §3
[13] = test system: HL-60; experiment: Cytotoxicity against human HL60 cells after 72 hrs MTS assay; format: functional, cell-based; conditions: HL-60, 72 h; how it was run: as §1
[14] = test system: HeLa; experiment: Cell cycle arrest in human HeLa cells by accumulation of cells at M phase at 100 nM after 9 hrs by propidium iodide staining based flow cytometry; format: functional; how it was run: as §2
[15] = test system: HeLa; experiment: Cell cycle arrest in human HeLa cells by accumulation of cells at G2 phase at 100 nM after 9 hrs by propidium iodide staining based flow cytometry; format: functional; how it was run: as §2
[16] = species on record: Bos taurus; experiment: Inhibition of bovine brain tubulin polymerization at 10 uM by turbidimetry

| SMILES | pIC50 [1] | pIC50 [2] | other results |
| --- | --- | --- | --- |
| C=CCOc1cccc(/C=C/C(=O)Nc2cc(OC)c(OC)c(OC)c2)c1 | 5.27 | 4.88 | – |
| COc1cccc(/C=C/C(=O)Nc2cc(OC)c(OC)c(OC)c2)c1 | 4.95 | 5.52 | Activity [3]: Active; Ratio IC50 [4]: 3.74; Activity [5]: Active; pIC50 [6]: 4.94; inhibition [7]: Active; Activity [8]: 49%; Activity [9]: 18.2%; Activity [10]: Active; Activity [11]: Active; Activity [12]: Active; pIC50 [13]: 5.51 |
| COc1cccc(/C=C/C(=O)Nc2ccccc2)c1 | < 4.30 | < 4.30 | – |
| COc1cc(NC(=O)/C=C/c2cc(OC)c(OC)c(OC)c2)cc(OC)c1 | 4.41 | 5.01 | – |
| COc1cc(/C=C/C(=O)Nc2cc(OC)c(OC)c(OC)c2)cc(OC)c1OC | < 4.30 | 4.82 | – |
| COc1cc(NC(=O)/C=C/c2ccccc2)cc(OC)c1OC | < 4.30 | 4.35 | – |
| COc1cc(/C=C/C(=O)Nc2ccccc2)cc(OC)c1OC | < 4.30 | < 4.30 | – |
| COc1cc2c(cc1O)CC[C@@H]1[C@@H]2CC[C@]2(C)[C@@H](O)CC[C@@H]12 [2-METHOXYESTRADIOL] | – | – | Ratio IC50 [4]: 0.26; pIC50 [6]: 6.05; pIC50 [13]: 5.47 |
| COc1ccccc1NC(=O)/C=C/c1cc(OC)c(OC)c(OC)c1 | < 4.30 | < 4.30 | – |
| COc1cccc(/C=C/C(=O)Nc2cc(C)cc(C)c2)c1 | – | < 4.30 | – |
| COc1cccc(/C=C/C(=O)Nc2ccccc2OC)c1 | – | < 4.30 | – |
| COc1cccc(/C=C/C(=O)Nc2cc(OC)cc(OC)c2)c1 | – | < 4.30 | – |
| COc1cccc(CCC(=O)Nc2cc(OC)c(OC)c(OC)c2)c1 | < 4.30 | – | – |
| COc1ccc(NC(=O)/C=C/c2cccc(OC)c2)cc1 | – | 4.74 | – |
| COc1cc(NC(=O)/C=C/c2ccc(O)cc2)cc(OC)c1OC | < 4.30 | 4.49 | – |
| COC(=O)/C=C/c1cccc(OC)c1 | < 4.30 | < 4.30 | – |
| COc1ccccc1/C=C/C(=O)Nc1cc(OC)c(OC)c(OC)c1 | 5.21 | 5.29 | – |

| SMILES | pIC50 [1] | pIC50 [2] | other results |
| --- | --- | --- | --- |
| COc1cccc(/C=C/C(=O)Nc2ccc3c(c2)OCCO3)c1 | 4.70 | 4.80 | – |
| COc1cc(NC(C)=O)cc(OC)c1OC | < 4.30 | < 4.30 | – |
| COc1ccccc1NC(=O)/C=C/c1cccc(OC(F)(F)F)c1 | 5.01 | 4.39 | – |
| COc1cc2c(c(OC)c1OC)-c1ccc(OC)c(=O)cc1[C@@H](NC(C)=O)CC2 [COLCHICINE] | – | – | Activity [14]: 59%; Ratio IC50 [4]: >1000; Activity [15]: 37%; pIC50 [6]: < 4.00; pIC50 [13]: 7.28 |
| COc1ccc(NC(=O)/C=C/c2cc(OC)c(OC)c(OC)c2)cc1 | < 4.30 | 4.65 | – |
| COc1cccc(/C=C/C(=O)Nc2c(C)cccc2C)c1 | < 4.30 | < 4.30 | – |
| COc1cc(NC(=O)/C=C/c2cccc(OCc3ccccc3)c2)cc(OC)c1OC | 5.68 | 5.74 | Ratio IC50 [4]: 0.98; pIC50 [6]: 5.26; Activity [12]: Active; pIC50 [13]: 5.25 |
| COc1cccc(NC(=O)/C=C/c2cc(OC)c(OC)c(OC)c2)c1 | – | < 4.30 | – |
| C#CCOc1cccc(/C=C/C(=O)Nc2cc(OC)c(OC)c(OC)c2)c1 | 5.70 | 5.22 | – |
| COc1cc(NC(=O)/C=C/c2cccc(OC(F)(F)F)c2)cc(OC)c1OC | 5.36 | 4.88 | Ratio IC50 [4]: 0.99; pIC50 [6]: 4.88; pIC50 [13]: 4.88 |
| COc1cccc(/C=C/C(=O)NCc2cc(OC)c(OC)c(OC)c2)c1 | < 4.30 | < 4.30 | – |
| CC(=O)O[C@H]1C(=O)[C@@]2(C)[C@H]([C@H](OC(=O)c3ccccc3)[C@]3(O)C[C@H](OC(=O)[C@H](O)[C@@H](NC(=O)c4ccccc4)c4ccccc4)C(C)=C1C3(C)C)[C@]1(OC(C)=O)CO[C@@H]1C[C@@H]2O | – | – | inhibition [7]: Active; inhibition [16]: inactive |
| COc1cccc(CCC(=O)Nc2ccccc2OC)c1 | < 4.30 | < 4.30 | – |
| COc1cccc(/C=C/C(=O)Nc2cccc(OC)c2)c1 | < 4.30 | < 4.30 | – |
| COc1ccccc1/C=C/C(=O)Nc1ccccc1OC | 4.44 | < 4.30 | – |
| COc1cc(NC(=O)/C=C/c2cccc(O)c2)cc(OC)c1OC | 4.73 | 4.25 | – |
| COc1cc(NC(=O)/C=C/c2ccc(O)cc2)cc(OC)c1 | < 4.30 | < 4.30 | – |
